In BindingDB's records for doi:10.1021/jm9014197 (Wyeth Research, 2009):

Molecular target: T1, Dickkopf-related protein 1 (Homo sapiens, UniProt O94907)
T1 sequence (O94907 whole entry): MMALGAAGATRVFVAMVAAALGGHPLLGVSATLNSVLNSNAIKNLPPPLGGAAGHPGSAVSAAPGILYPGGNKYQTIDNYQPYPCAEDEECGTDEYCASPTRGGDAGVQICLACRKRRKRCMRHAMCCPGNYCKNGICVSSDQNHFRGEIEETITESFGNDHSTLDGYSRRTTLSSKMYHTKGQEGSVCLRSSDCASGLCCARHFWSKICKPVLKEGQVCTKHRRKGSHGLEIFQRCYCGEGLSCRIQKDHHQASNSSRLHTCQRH
Assay: Inhibition of Dkk1-mediated Wnt/beta-catenin signaling in osteosarcoma cells assessed as potentiation of TCF-luciferase response
How it was run: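 Cells were transfected with a TCF-luciferase response element plus a renilla standard as the control read-out. Agonism was read as increased luciferase light output relative to DMSO alone. EC50 values are the average of at least two experiments run in triplicate.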

| EC50 [nM] | SMILES |
| --- | --- |
| 1000 | NC1CCN(c2nccc(-c3ccc4ccccc4c3)n2)CC1 [1-(4-(naphthalen-2-yl)pyrimidin-2-yl)piperidin-4-amine] |
| 7800 | Cc1ccc(-c2ccnc(Nc3ccc(S(N)(=O)=O)cc3)n2)s1 [4-(4-(5-methylthiophen-2-yl)pyrimidin-2-ylamino)benzenesulfonamide] |
| 1000 | NS(=O)(=O)c1ccc(Nc2nccc(-c3ccc4ccccc4c3)n2)cc1 [4-(4-(naphthalen-2-yl)pyrimidin-2-ylamino)benzenesulfonamide] |
| 9800 | Cc1ccc(-c2ccnc(N(C)c3ccc(S(N)(=O)=O)cc3)n2)s1 [4-(methyl(4-(5-methylthiophen-2-yl)pyrimidin-2-yl)amino)benzenesulfonamide] |
| 630 | NCC1CCN(c2nccc(-c3ccc4ccccc4c3)n2)CC1 [(1-(4-(naphthalen-2-yl)pyrimidin-2-yl)piperidin-4-yl)methanamine] |
| 1900 | CC(=O)NCC1CCN(c2nccc(-c3ccc4ccccc4c3)n2)CC1 [N-((1-(4-(naphthalen-2-yl)pyrimidin-2-yl)piperidin-4-yl)methyl)acetamide] |
